ChEMBL document CHEMBL1121680, “2,4-Diamino-5-benzylpyrimidines and analogues as antibacterial agents. 5. 3',5'-Dimethoxy-4'-substituted-benzyl analogues of trimethoprim” (J Med Chem, 1981)

How the values were obtained:
Dihydrofolate reductase [1] = biological target: T1, Dihydrofolate reductase (Rattus norvegicus, UniProt Q920D2); assay: Inhibition of rat liver Dihydrofolate reductase.; conditions: read-out: I50
T1 sequence (Q920D2 whole entry): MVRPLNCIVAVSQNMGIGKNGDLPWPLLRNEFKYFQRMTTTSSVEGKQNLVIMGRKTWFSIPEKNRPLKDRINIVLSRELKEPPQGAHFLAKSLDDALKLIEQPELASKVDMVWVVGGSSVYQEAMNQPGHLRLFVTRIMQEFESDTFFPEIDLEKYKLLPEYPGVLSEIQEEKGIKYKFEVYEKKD

[2] = biological target: T2, Dihydrofolate reductase (Rattus norvegicus) (UniProt Q920D2); assay: Percent inhibition of compound against Dihydrofolate Reductase(DHFR) of rat liver at 40000 M
T2 sequence (whole entry): T1 sequence (Q920D2 whole entry)

[3] = biological target: T2, Dihydrofolate reductase (Rattus norvegicus); assay: Compound was tested for inhibitory activity against Dihydrofolate reductase of rat liver at 2400 M
[4] = biological target: T2, Dihydrofolate reductase (Rattus norvegicus); assay: Compound was tested for inhibitory activity against Dihydrofolate reductase of rat liver at 10000; conditions: concentration not given here
[5] = biological target: T2, Dihydrofolate reductase (Rattus norvegicus); assay: Percent inhibition of compound against Dihydrofolate Reductase of rat liver at 16000 M
[6] = biological target: T2, Dihydrofolate reductase (Rattus norvegicus); assay: Compound was tested for inhibitory activity against Dihydrofolate reductase of rat liver at 1000 µM; conditions: 1000 M
[7] = biological target: T2, Dihydrofolate reductase (Rattus norvegicus); assay: Compound was tested for inhibitory activity against Dihydrofolate reductase of rat liver at 40000 M
[8] = biological target: T2, Dihydrofolate reductase (Rattus norvegicus); assay: Compound was tested for inhibitory activity against Dihydrofolate reductase of rat liver at 2000 M
Proteus vulgaris [9] = assay: Antimicrobial activity against Proteus vulgaris CN329 in mice in experiment 2; type: functional, Mus musculus
Klebsiella pneumoniae [10] = assay: Antimicrobial activity against Klebsiella pneumoniae CN3632 in mice in experiment 3; type: functional, Mus musculus
Streptococcus pyogenes [11] = assay: Antimicrobial activity against streptococcus pyogenes CN10 in mice in experiment 2; type: functional, Mus musculus
Proteus vulgaris [12] = assay: Antimicrobial activity against Proteus vulgaris CN329 in mice in experiment 1; type: functional, Mus musculus
Mus musculus [13] = assay: Concentration of compound in serum of mouse 90 min after oral administration of 2 mg dose; type: functional, organism-based
Summary of the method: (§1)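 Single po dose (10 or 2 mg per mouse) to groups of three mice (18–20 g); ~0.2 mL blood drawn from supraorbital plexus at 10–360 min and pooled; serum drug level assayed microbiologically with Bacillus pumilus as test organism. Half-life calculated from curve slopes once compound apparently evenly distributed.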

Staphylococcus aureus [14] = assay: Antimicrobial activity against Staphylococcus aureus CN491 in mice in experiment 1; type: functional, Mus musculus
Klebsiella pneumoniae [15] = assay: Antimicrobial activity against Klebsiella pneumoniae CN3632 in mice in experiment 1; type: functional, Mus musculus
Staphylococcus aureus [16] = assay: Antimicrobial activity against Staphylococcus aureus CN491 in mice in experiment 3; type: functional, Mus musculus
Escherichia coli [17] = assay: Antimicrobial activity against Escherichia coli CN348 in mice in experiment 1; type: functional, Mus musculus
Mus musculus [18] = assay: Concentration of compound in serum of mouse 360 min after oral administration of 2 mg dose; type: functional, organism-based; summary of the method: as §1
Mus musculus [19] = assay: Concentration of compound in serum of mouse 90 min after oral administration of 10 mg dose; type: functional, organism-based; summary of the method: as §1
Escherichia coli [20] = assay: Antimicrobial activity against Escherichia coli CN348 in mice in experiment 2; type: functional, Mus musculus
Mus musculus [21] = assay: Concentration of compound in serum of mouse 180 min after oral administration of 2 mg dose; type: functional, organism-based; summary of the method: as §1
Mus musculus [22] = assay: Concentration of compound in serum of mouse 10 min after oral administration of 10 mg dose; type: functional, organism-based; summary of the method: as §1
Streptococcus pyogenes [23] = assay: Antimicrobial activity against streptococcus pyogenes CN10 in mice in experiment 3; type: functional, Mus musculus
Mus musculus [24] = assay: Concentration of compound in serum of mouse 30 min after oral administration of 2 mg dose; type: functional, organism-based; summary of the method: as §1
Mus musculus [25] = assay: Half-life in serum of mice after oral administration of 2 mg dose; type: functional, organism-based; summary of the method: as §1
Mus musculus [26] = assay: Half-life in serum of mice after oral administration of 10 mg dose; type: functional, organism-based; summary of the method: as §1
Mus musculus [27] = assay: Concentration of compound in serum of mouse 30 min after oral administration of 10 mg dose; type: functional, organism-based; summary of the method: as §1
Mus musculus [28] = assay: Concentration of compound in serum of mouse 360 min after oral administration of 10 mg dose; type: functional, organism-based; summary of the method: as §1
Mus musculus [29] = assay: Concentration of compound in serum of mouse 10 min after oral administration of 2 mg dose; type: functional, organism-based; summary of the method: as §1
Mus musculus [30] = assay: Concentration of compound in serum of mouse 180 min after oral administration of 10 mg dose; type: functional, organism-based; summary of the method: as §1
Staphylococcus aureus [31] = assay: Antimicrobial activity against Staphylococcus aureus CN491 in mice in experiment 2; type: functional, Mus musculus
Escherichia coli [32] = assay: Antimicrobial activity against Escherichia coli CN348 in mice in experiment 3; type: functional, Mus musculus
Mus musculus [33] = species on record: Mus musculus; conditions: Serum
Oryctolagus cuniculus = assay: Peak serum concentration reached within 1 hr of administration of 5 mg/kg oral dose; type: functional, organism-based; design: dose 5 mg/kg
Mus musculus [34] = species on record: Mus musculus; conditions: Serum; remark: listed apart in the source
Dihydrofolate reductase [35] = biological target: T3, Dihydrofolate reductase (Escherichia coli, UniProt P0ABQ4); assay: Compound was tested for inhibitory activity against Dihydrofolate reductase of E. coli; Value ranges from 0.5-0.7M; conditions: read-out: I50
T3 sequence (P0ABQ4 whole entry): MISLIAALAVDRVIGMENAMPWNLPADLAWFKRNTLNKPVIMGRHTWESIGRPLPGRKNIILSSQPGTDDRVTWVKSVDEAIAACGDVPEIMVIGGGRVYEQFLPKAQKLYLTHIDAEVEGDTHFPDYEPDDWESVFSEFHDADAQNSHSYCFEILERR

Dihydrofolate reductase [36] = biological target: T1, Dihydrofolate reductase; assay: Compound was tested for inhibitory activity against Dihydrofolate Reductase of rat liver; conditions: read-out: I50
Klebsiella pneumoniae [37] = assay: Antimicrobial activity against Klebsiella pneumoniae CN3632 in mice in experiment 2; type: functional, Mus musculus
Dihydrofolate reductase [38] = biological target: T1, Dihydrofolate reductase; assay: Compound was tested for inhibitory activity against Dihydrofolate Reductase(DHFR) of rat liver; conditions: read-out: I50
Streptococcus pyogenes [39] = assay: Antimicrobial activity against streptococcus pyogenes CN10 in mice in experiment 1; type: functional, Mus musculus

SMILES: COc1cc(Cc2cnc(N)nc2N)cc(OC)c1OCCN1CCOCC1
- IC50 (Dihydrofolate reductase [1]): > 440 µM

SMILES: COc1cc(Cc2cnc(N)nc2N)cc(OC)c1OC(C)C
- inhibition [2]: 9%

SMILES: COc1cc(Cc2cnc(N)nc2N)cc(OC)c1Oc1ccc([N+](=O)[O-])cc1
- IC50 (Dihydrofolate reductase [1]): 50 µM

SMILES: COc1cc(Cc2cnc(N)nc2N)cc(OC)c1OCCCl
- IC50 (Dihydrofolate reductase [1]): 600 µM

SMILES: COc1cc(Cc2cnc(N)nc2N)cc(OC)c1OCCCCCCN1C(=O)c2ccccc2C1=O
- inhibition [3]: 25%

SMILES: COc1cc(Cc2cnc(N)nc2N)cc(OC)c1OCCCO
- inhibition [4]: 24%

SMILES: COc1cc(Cc2cnc(N)nc2N)cc(OC)c1OCC1CO1 (stereo not given)
- inhibition [5]: 23%

SMILES: COc1cc(Cc2cnc(N)nc2N)cc(OC)c1Oc1ccc(N)cc1
- inhibition [6]: 8%

SMILES: COc1cc(Cc2cnc(N)nc2N)cc(OC)c1OCc1ccccc1
- IC50 (Dihydrofolate reductase [1]): 47 µM

SMILES: CCOC(=O)COc1c(OC)cc(Cc2cnc(N)nc2N)cc1OC
- inhibition [7]: 12%

SMILES: COc1cc(Cc2cnc(N)nc2N)cc(OC)c1OCc1ccc([N+](=O)[O-])cc1
- inhibition [8]: 23%

SMILES: COc1cc(Cc2cnc(N)nc2N)cc(OC)c1C
- IC50 (Dihydrofolate reductase [1]): 120 µM

SMILES: CCCCCCOc1c(OC)cc(Cc2cnc(N)nc2N)cc1OC
- IC50 (Dihydrofolate reductase [1]): 200 µM

SMILES: CCc1c(OC)cc(Cc2cnc(N)nc2N)cc1OC
- IC50 (Dihydrofolate reductase [1]): 200 µM

SMILES: COc1cc(Cc2cnc(N)nc2N)cc(OC)c1OCCCCl
- ED50 (Proteus vulgaris [9]): >10 mg mouse-1
- ED50 (Klebsiella pneumoniae [10]): >10 mg mouse-1
- ED50 (Streptococcus pyogenes [11]): 3.3 mg mouse-1
- ED50 (Proteus vulgaris [12]): 8.2 mg mouse-1
- Concentration (Mus musculus [13]): 1.3 µg/mL
- ED50 (Staphylococcus aureus [14]): 2.1 mg mouse-1
- ED50 (Klebsiella pneumoniae [15]): 1 mg mouse-1
- ED50 (Staphylococcus aureus [16]): 7.1 mg mouse-1
- ED50 (Escherichia coli [17]): 6.2 mg mouse-1
- Concentration (Mus musculus [18]): 0.24 µg/mL
- Concentration (Mus musculus [19]): 26 µg/mL
- ED50 (Escherichia coli [20]): 9.4 mg mouse-1
- Concentration (Mus musculus [21]): 0.7 µg/mL
- Concentration (Mus musculus [22]): 41 µg/mL
- ED50 (Streptococcus pyogenes [23]): 7.2 mg mouse-1
- Concentration (Mus musculus [24]): 2.9 µg/mL
- T1/2 (Mus musculus [25]): 1.9 h
- T1/2 (Mus musculus [26]): 2.4 h
- Concentration (Mus musculus [27]): 31 µg/mL
- Concentration (Mus musculus [28]): 7 µg/mL
- IC50 (Dihydrofolate reductase [1]): 250 µM
- Concentration (Mus musculus [29]): 7 µg/mL
- Concentration (Mus musculus [30]): 15 µg/mL
- ED50 (Staphylococcus aureus [31]): >10 mg mouse-1
- ED50 (Escherichia coli [32]): >10 mg mouse-1

SMILES: COc1cc(Cc2cnc(N)nc2N)cc(OC)c1OC
- T1/2 (Mus musculus [33]): 2.7 h
- Concentration (Oryctolagus cuniculus): 2 µg/mL
- T1/2 (Mus musculus [34]): 0.76 h

SMILES: CCOc1c(OC)cc(Cc2cnc(N)nc2N)cc1OC
- IC50 (Dihydrofolate reductase [35]): 0.0075 µM
- IC50 (Dihydrofolate reductase [36]): 620 µM

SMILES: C=CCOc1c(OC)cc(Cc2cnc(N)nc2N)cc1OC
- ED50 (Proteus vulgaris [9]): >10 mg mouse-1
- ED50 (Klebsiella pneumoniae [10]): >10 mg mouse-1
- ED50 (Streptococcus pyogenes [11]): 4.3 mg mouse-1
- ED50 (Proteus vulgaris [12]): 10 mg mouse-1
- Concentration (Mus musculus [13]): 1 µg/mL
- ED50 (Staphylococcus aureus [14]): 2.5 mg mouse-1
- ED50 (Klebsiella pneumoniae [15]): 4.6 mg mouse-1
- ED50 (Klebsiella pneumoniae [37]): 10 mg mouse-1
- ED50 (Staphylococcus aureus [16]): 8.1 mg mouse-1
- ED50 (Escherichia coli [17]): 7.5 mg mouse-1
- Concentration (Mus musculus [18]): < 0.1 µg/mL
- IC50 (Dihydrofolate reductase [38]): 480 µM
- Concentration (Mus musculus [19]): 51 µg/mL
- ED50 (Escherichia coli [20]): 11 mg mouse-1
- Concentration (Mus musculus [21]): 0.26 µg/mL
- Concentration (Mus musculus [22]): 84 µg/mL
- ED50 (Streptococcus pyogenes [23]): 5.1 mg mouse-1
- T1/2 (Mus musculus [25]): 0.35 h
- T1/2 (Mus musculus [26]): 1.1 h
- Concentration (Mus musculus [27]): 59 µg/mL
- Concentration (Mus musculus [28]): 2.8 µg/mL
- ED50 (Streptococcus pyogenes [39]): 12 mg mouse-1
- Concentration (Mus musculus [29]): 18 µg/mL
- Concentration (Mus musculus [30]): 27 µg/mL
- ED50 (Staphylococcus aureus [31]): >10 mg mouse-1
- ED50 (Escherichia coli [32]): >10 mg mouse-1
